According to PubChem BioAssay:
Activity calls are given as the source filed them.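 How the source made its calls, unless noted: active means viability at or below 10% of carrier control in both of two separate runs; inconclusive means viability at or below 10% in only one of the two runs; inactive means the rest.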

Legend:
[1] = Her2 expression decrease, cell viability multiplex – SKBR3 breast tumor cells, AlphaScreen, ATP viability, primary screen (AID 461;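 active means Her2 level under about 52% in both replicate screens, with viability over 70% of control, limit read from the data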;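 on Her2 level: lower value means less Her2 protein in the cells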;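 on viability: percent of carrier control wells set as 100% viability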); settings: SKBR3 Her2 protein level, 18-24 h, measured here: SKBR3 viability, ATP luminescence, at 10 µM
[2] = molecular target: Receptor tyrosine-protein kinase erbB-2 (Homo sapiens) (UniProt P04626); assay: as above; settings: 18-24 h, at 10 µM, stronger effect = lower value
[3] = reduced viability of SK-BR-3 breast cancer cells – cell-based, 24 h, human, pilot screen (AID 572); settings: SK-BR-3 viability, CellTiter-Glo luminescence, at 10 µM, stronger effect = lower value;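 further: compound exposure lasted between 18 and 24 h rather than exactly 24 h; 100% = carrier-treated control wells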
[4] = HUVEC growth inhibition – cell-based, human, primary screen (AID 575;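 active means viability at or below 30% in both replicate assays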;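 further: 100% = median of untreated cell wells with 0.1% DMSO on each plate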); settings: HUVEC proliferation, CellTiter-Glo luminescence, 72 h; at 10 µM; stronger effect = lower value
Method in brief: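 System – primary HUVEC, no more than 12 passages · Medium – Low-serum (2% FBS) EBM, supplemented · Times – 72 h exposure, 37 °C, 5% CO2, 30 min RT equilibration · Measured by – luminescent ATP assay · Read-out – % viability relative to median vehicle-well signal on each plate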

[5] = H69AR cell proliferation blockers – human, duplicate replicates, primary screen (AID 580;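 active means viability at or under a set limit in both replicates, limit being median viability minus 3 SD, cut at about 48% in these data, passing the limit was not always enough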;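 further: 100% = mean luminescence of untreated wells and 0% = no signal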); settings: H69AR lung tumor cells viability, ATP luminescence, 72 h; at 10 µM; stronger effect = lower value
[6] = MRP1 drug-resistance reversers in H69AR cells – cell-based, doxorubicin co-treatment, pilot screen (AID 601;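 active means viability loss from added drug above about 55%, and viability with drug at most 40%, in both replicates, limit read from the data, passing the limit was not always enough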); settings: CellTiter-Glo, 72 h, at 10 µM; for differential viability (reversal): stronger effect = higher value
[7] = yeast transport mutant growth inhibition pilot in 384-well plates, post-Golgi transport modulator project (AID 636; in the data active means inhibition above about 31%); settings: absorbance 615 nm, about 18 h, stronger effect = higher value
[8] = growth suppression of yeast trafficking mutant, preliminary HTS, modulators of trafficking downstream of Golgi apparatus project, 1536-format plate, OD 615 nm (AID 637; in the data active means inhibition above about 30%); settings: yeast transport mutant growth, absorbance 615 nm, 18 h; stronger effect = higher value
[9] = H69AR cells + 2 uM doxorubicin, measured here: viability with 2 uM doxorubicin, stronger effect = lower value
[10] = H69AR cells, compound alone cytotoxicity

Receptor tyrosine-protein kinase erbB-2 (Homo sapiens), sequence (P04626 whole entry, looked up): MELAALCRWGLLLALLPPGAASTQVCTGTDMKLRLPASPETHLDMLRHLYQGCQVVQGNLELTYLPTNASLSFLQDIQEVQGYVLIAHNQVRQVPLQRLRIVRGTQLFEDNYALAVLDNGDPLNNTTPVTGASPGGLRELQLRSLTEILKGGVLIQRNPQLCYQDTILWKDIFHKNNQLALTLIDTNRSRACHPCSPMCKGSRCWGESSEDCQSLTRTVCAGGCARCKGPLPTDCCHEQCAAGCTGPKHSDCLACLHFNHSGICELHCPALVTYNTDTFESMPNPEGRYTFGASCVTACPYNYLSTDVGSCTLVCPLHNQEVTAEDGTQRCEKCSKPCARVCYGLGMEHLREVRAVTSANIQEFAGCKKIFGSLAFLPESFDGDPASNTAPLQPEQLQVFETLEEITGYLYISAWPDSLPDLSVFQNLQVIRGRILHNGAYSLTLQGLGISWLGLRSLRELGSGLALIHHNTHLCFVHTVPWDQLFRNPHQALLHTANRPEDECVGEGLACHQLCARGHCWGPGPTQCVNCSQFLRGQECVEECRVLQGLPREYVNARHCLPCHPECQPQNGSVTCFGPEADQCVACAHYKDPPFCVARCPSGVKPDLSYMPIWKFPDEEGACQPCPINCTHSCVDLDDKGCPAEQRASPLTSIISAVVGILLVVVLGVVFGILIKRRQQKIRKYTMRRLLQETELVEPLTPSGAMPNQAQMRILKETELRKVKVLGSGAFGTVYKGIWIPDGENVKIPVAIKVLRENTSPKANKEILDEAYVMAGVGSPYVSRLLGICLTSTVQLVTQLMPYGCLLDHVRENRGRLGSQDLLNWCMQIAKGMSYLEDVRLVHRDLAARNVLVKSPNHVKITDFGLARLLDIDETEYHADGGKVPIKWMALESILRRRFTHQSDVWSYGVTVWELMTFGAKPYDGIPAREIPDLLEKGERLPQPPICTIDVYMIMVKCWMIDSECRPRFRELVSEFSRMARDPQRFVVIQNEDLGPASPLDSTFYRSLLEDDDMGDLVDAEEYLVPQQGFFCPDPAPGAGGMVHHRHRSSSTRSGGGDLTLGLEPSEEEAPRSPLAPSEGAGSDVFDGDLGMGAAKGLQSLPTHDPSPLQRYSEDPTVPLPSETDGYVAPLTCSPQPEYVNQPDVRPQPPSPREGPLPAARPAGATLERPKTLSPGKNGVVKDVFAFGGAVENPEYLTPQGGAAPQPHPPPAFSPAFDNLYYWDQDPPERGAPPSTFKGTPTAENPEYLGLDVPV

Compound | viability [1] [%] | Her2 level [2] | viability [3] | viability [4] | viability [5] | differential viability (reversal) ([6]; H69AR cells + 2 uM doxorubicin) | viability [6, 9] [%] | viability [6, 10] [%] | inhibition [7] | inhibition [8]
CCOc1ccc2cc(C#N)c(SCC(=O)N3CCCC3)nc2c1 | 71.5 | 112% (inactive) | 71.5% (inactive) | 85.3% (inactive) | 87.3% (inactive) | 11.5% (inactive) | 75.8 | 87.3 | 6.45% (inactive) | -3.64% (inactive)
COc1ccc(N2CCN(C(=O)CSc3nnc4n3C(C)(C)Cc3ccccc3-4)CC2)cc1 | 96 | 100% (inactive) | 96% (inactive) | 84.3% (inactive) | 88.7% (inactive) | -4.46% (inactive) | 93.1 | 88.7 | -5.79% (inactive) | -1.61% (inactive)
CN1C(=O)CC(N2CCC(C(N)=O)(N3CCCCC3)CC2)C1=O (stereo not given) | 104 | 86% (inactive) | 104% (inactive) | 104% (inactive) | 98.9% (inactive) | 7.3% (inactive) | 91.6 | 98.9 | -6.8% (inactive) | 5.25% (inactive)
COc1ccc(-c2noc(CSc3nc(N)c(-c4ccccc4)c(=O)[nH]3)n2)cc1OC | 106 | 94.5% (inactive) | 106% (inactive) | 94.6% (inactive) | 84.7% (inactive) | -0.7% (inactive) | 85.4 | 84.7 | -4.13% (inactive) | -3.97% (inactive)
Cc1cc(C(=O)COC(=O)C2COc3ccccc3O2)c(C)n1CC1CCCO1 (stereo not given) | 82 | 100% (inactive) | 82% (inactive) | 99.4% (inactive) | 94% (inactive) | 0.315% (inactive) | 93.6 | 94 | -0.38% (inactive) | -4.5% (inactive)
Cc1cccn2c(=O)c3cc(C#N)c(=O)n(CCCN4CCOCC4)c3nc12 | 88.5 | 85% (inactive) | 88.5% (inactive) | 99.8% (inactive) | 102% (inactive) | 20% (inactive) | 82.2 | 102 | -3.51% (inactive) | 1.83% (inactive)
O=C1CCc2cc(S(=O)(=O)N3CCC(C(=O)NCc4ccccn4)CC3)ccc2N1 | 81 | 89% (inactive) | 81% (inactive) | 98% (inactive) | 96.7% (inactive) | 1.42% (inactive) | 95.3 | 96.7 | -0.4% (inactive) | 14.4% (inactive)
CCN1CCN(C(c2ccc(F)cc2)c2nnnn2Cc2cccs2)CC1 (stereo not given) | 83 | 105% (inactive) | 83% (inactive) | 89.4% (inactive) | 94.9% (inactive) | 8.46% (inactive) | 86.4 | 94.9 | -1.15% (inactive) | -0.17% (inactive)
COc1ccccc1-n1c(-c2cccnc2)n[nH]c1=S | 88 | 109% (inactive) | 88% (inactive) | 110% (inactive) | 109% (inactive) | 6.74% (inactive) | 102 | 109 | -0.4% (inactive) | -2.95% (inactive)
O=C(O)CN1C(=O)C2(OCCCO2)c2ccccc21 | 86.5 | 102% (inactive) | 86.5% (inactive) | 101% (inactive) | 85.1% (inactive) | -0.23% (inactive) | 85.4 | 85.1 | -0.91% (inactive) | 0.49% (inactive)
CCC(C)NC(=O)C1(C)CCC(=O)N1Cc1ccccc1OC (stereo not given) | 100 | 95% (inactive) | 100% (inactive) | 99.8% (inactive) | 95.3% (inactive) | 0.27% (inactive) | 95 | 95.3 | -5.07% (inactive) | 1.31% (inactive)
CCOC(=O)c1cnc(-n2nc(C)cc2C)nc1Nc1cccc(C(C)=O)c1 | 87.5 | 110% (inactive) | 87.5% (inactive) | 95.7% (inactive) | 88% (inactive) | -9.45% (inactive) | 97.5 | 88 | 1.32% (inactive) | -4.35% (inactive)
C=CCSc1nnc(-c2ccccc2NC(C)=O)c(=O)[nH]1 | 106 | 105% (inactive) | 106% (inactive) | 105% (inactive) | 93% (inactive) | 9.55% (inactive) | 83.4 | 93 | -3.03% (inactive) | -0.36% (inactive)
Cc1cccc(N2CCN(C(=O)c3cc4c(=O)[nH]c5ccccc5c4n3C)CC2)c1C | 72.5 | 57.5% (inactive) | 72.5% (inactive) | 65.5% (inactive) | 95.9% (inactive) | 13% (inactive) | 82.9 | 95.9 | -3.33% (inactive) | 11% (inactive)
Cc1nc(SCC#N)c2c(C)c(C)sc2n1 | 128 | 107% (inactive) | 128% (inactive) | 98.6% (inactive) | 98.4% (inactive) | 9.83% (inactive) | 88.6 | 98.4 | -5.33% (inactive) | -0.65% (inactive)
Cc1ccc2c(c1)NC(=O)C(CC(=O)NC1CCCCC1C)O2 (stereo not given) | 110 | 86.5% (inactive) | 110% (inactive) | 103% (inactive) | 97.1% (inactive) | -3.58% (inactive) | 101 | 97.1 | -2.53% (inactive) | -1.15% (inactive)
CC(=O)N1CCc2cc(S(=O)(=O)NCCC3=CCCCC3)ccc21 | 108 | 85% (inactive) | 108% (inactive) | 64% (inactive) | 91.1% (inactive) | -7.85% (inactive) | 99 | 91.1 | -3.29% (inactive) | -2.22% (inactive)
CCC(C)n1[nH]c(=O)c2c(C)cc(C)nc21 (stereo not given) | 97.5 | 91.5% (inactive) | 97.5% (inactive) | 95.8% (inactive) | 98.8% (inactive) | 9.86% (inactive) | 88.9 | 98.8 | -5.26% (inactive) | -1.64% (inactive)
O=c1[nH]c2c(s1)C(c1ccco1)C1C3CCC(C3)C1S2 (stereo not given) | 100 | 80% (inactive) | 100% (inactive) | 113% (inactive) | 78.8% (inactive) | -10.5% (inactive) | 89.3 | 78.8 | -3.29% (inactive) | 2.73% (inactive)
O=S(=O)(NCc1ccccc1)c1ccc2c(c1)OCCO2 | 124 | 110% (inactive) | 124% (inactive) | 97.1% (inactive) | 76.8% (inactive) | -7.4% (inactive) | 84.2 | 76.8 | -3.9% (inactive) | -2.7% (inactive)
COC(=O)Nc1ccc(S(=O)(=O)N2CCN(c3ccc(F)cc3)CC2)cc1 | 96.5 | 106% (inactive) | 96.5% (inactive) | 86.9% (inactive) | 97.1% (inactive) | 3.18% (inactive) | 94 | 97.1 | -4.61% (inactive) | 9.84% (inactive)
COc1ccccc1C(=O)N1CCN(C(=O)c2ccncc2)CC1 | 122 | 106% (inactive) | 122% (inactive) | 88.6% (inactive) | 103% (inactive) | 13.7% (inactive) | 89.2 | 103 | -3.73% (inactive) | 4.35% (inactive)
CCOCCCNC(=O)CCNS(=O)(=O)c1ccc(C)cc1 | 102 | 108% (inactive) | 102% (inactive) | 89.9% (inactive) | 105% (inactive) | 8.21% (inactive) | 96.7 | 105 | -3.03% (inactive) | -5.5% (inactive)
O=C(O)[C@@H]1CCCN1c1ncnc2sc3c(c12)CCC3 | 128 | 100% (inactive) | 128% (inactive) | 98.3% (inactive) | 106% (inactive) | 3.99% (inactive) | 102 | 106 | -6.8% (inactive) | 0.32% (inactive)
Cc1nnc(SCc2ccccc2)n1N | 104 | 98% (inactive) | 104% (inactive) | 103% (inactive) | 99.6% (inactive) | 0.72% (inactive) | 98.9 | 99.6 | -0.67% (inactive) | -5.32% (inactive)
CCOCCCNCC(=O)N1CCN(S(=O)(=O)c2ccc(C)cc2)CC1 | 90 | 99.5% (inactive) | 90% (inactive) | 96.2% (inactive) | 101% (inactive) | 12% (inactive) | 89.4 | 101 | -6.18% (inactive) | -1.45% (inactive)
CN(C)S(=O)(=O)c1ccc(C(=O)Nc2ccccc2C(=O)O)cc1 | 102 | 88.5% (inactive) | 102% (inactive) | 102% (inactive) | 94.6% (inactive) | -1.06% (inactive) | 95.7 | 94.6 | -3.03% (inactive) | -3.17% (inactive)
Cc1ccc(NC(=O)C2CCCN2S(=O)(=O)c2cccc3cccnc23)cc1F (stereo not given) | 98 | 97.5% (inactive) | 98% (inactive) | 102% (inactive) | 93.7% (inactive) | -6.31% (inactive) | 100 | 93.7 | -4% (inactive) | 3.93% (inactive)
c1ccc2c(c1)[nH]c1c(N3CCC4(CC3)OCCO4)ncnc12 | 96.5 | 77% (inactive) | 96.5% (inactive) | 65.2% (inactive) | 92.2% (inactive) | 5.46% (inactive) | 86.7 | 92.2 | -3.87% (inactive) | -3.87% (inactive)
